One may read the pIC50 as the IC50 on a negative log10 scale, so that one unit is a factor of ten. As usually defined, the ED50 is the dose that gives a 50% effect, or the effect in half of the subjects.

pIC50: −log10 of the molar value.

Assay [1] concerns the target T1, 3-hydroxy-3-methylglutaryl-coenzyme A reductase (Homo sapiens, UniProt P04035).
T1 sequence (P04035 whole entry): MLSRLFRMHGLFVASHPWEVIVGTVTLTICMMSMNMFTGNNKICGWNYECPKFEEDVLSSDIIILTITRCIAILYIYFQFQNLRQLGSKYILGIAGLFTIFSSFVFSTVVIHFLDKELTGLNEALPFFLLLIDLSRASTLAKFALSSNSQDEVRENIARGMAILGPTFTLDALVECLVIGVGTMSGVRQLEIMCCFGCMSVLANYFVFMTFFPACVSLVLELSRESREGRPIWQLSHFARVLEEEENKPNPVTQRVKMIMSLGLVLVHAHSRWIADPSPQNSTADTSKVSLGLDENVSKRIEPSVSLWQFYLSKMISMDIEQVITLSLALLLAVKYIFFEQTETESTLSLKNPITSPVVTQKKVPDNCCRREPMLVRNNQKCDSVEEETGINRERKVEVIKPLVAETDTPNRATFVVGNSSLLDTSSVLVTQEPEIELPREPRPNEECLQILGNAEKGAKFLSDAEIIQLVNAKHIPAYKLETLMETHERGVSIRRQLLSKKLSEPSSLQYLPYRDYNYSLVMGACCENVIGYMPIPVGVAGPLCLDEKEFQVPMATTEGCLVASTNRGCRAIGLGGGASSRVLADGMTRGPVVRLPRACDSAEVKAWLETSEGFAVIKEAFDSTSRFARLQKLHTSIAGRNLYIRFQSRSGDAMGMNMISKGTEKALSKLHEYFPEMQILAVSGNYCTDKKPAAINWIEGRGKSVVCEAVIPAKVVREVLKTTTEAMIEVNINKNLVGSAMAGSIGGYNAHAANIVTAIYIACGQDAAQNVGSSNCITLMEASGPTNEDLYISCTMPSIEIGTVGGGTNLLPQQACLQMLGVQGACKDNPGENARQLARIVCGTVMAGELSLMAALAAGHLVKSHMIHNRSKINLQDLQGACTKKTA
The assay is described as follows: Inhibition of HMG-CoA reductase.

A short description of assay [2]: Reduction in LDL cholesterol on cholestyramine-primed orally dosed hamster plasma after 7 days. Type of assay: functional. The note with it: Cricetulus griseus, po, 168 h. In a few lines: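 Cholestyramine-primed hamsters were dosed orally once daily for 7 days at 0.1, 0.5, 1, 5, 10 or 50 mg/kg (separate groups, n = 10 each). Animals were sacrificed 2 h after the final dose and plasma LDL measured. Results are mean ± SEM percent change from control, with ED50 derived from the dose–response.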

A further assay concerns Hepatocyte. The assay is described as follows: Inhibition of cholesterol synthesis in rat hepatocyte. Type of assay: functional, cell-based.
The nature of assay [3]: Reduction in LDL cholesterol on cholestyramine-primed hamster serum at 10 mg/kg, po after 7 days. In kind it is functional. On the set-up: scale not given: the % may be the effect or the level left. In a few lines:
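Cholestyramine-primed hamsters were dosed orally at 10 mg/kg once daily for 7 days. At the end of treatment, serum LDL-C was measured and percent reduction calculated against an untreated control group.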

In another assay the test system is Mus musculus. The assay is described as follows: Inhibition of acute cholesterol synthesis in mouse at 1 mg/kg. Conditions: read-out: Inhibition. In kind it is functional.
Assay [4] can be described thus: Inhibition of cholesterol synthesis in rat myocyte. The note with it: Ventricular myocyte. In kind it is functional, cell-based.

As for `CCNC(=O)c1c(-c2ccccc2)c(-c2ccc(F)cc2)c(CC[C@@H](O)C[C@@H](O)CC(=O)[O-])n1C(C)C.[Na+]`, the negative logarithm of the IC50 (pIC50) in assay [1] is 7.92; with Hepatocyte it was 9.15; in assay [4] it was 5.64. Also, in assay [2], the ED50 was determined as 3 mg/kg. In assay [3], the Activity was -24%. In the assay with Mus musculus, the inhibition in vivo at 1 mg/kg came out at 76%.
In the case of `CC(C)n1c(CC[C@@H](O)C[C@@H](O)CC(=O)[O-])c(-c2ccc(F)cc2)c(-c2ccccc2)c1C(N)=O.[Na+]`, the negative-log IC50 (pIC50) in assay [1] was 8.52; in the assay with Hepatocyte, 9.22; in assay [4], 5.61. In addition, the Activity in assay [3] is on record as -11%. Besides, in the assay on Mus musculus, the inhibition in vivo at 1 mg/kg is 85%.
